Published values from different studies.
Cell line: HepG2
Read-out: cell growth or viability

SMILES	test	setting	measurement	value
CCCCCCn1c(-c2cccc(Cl)c2)n[nH]c1=S	resazurin	100 µM, 24 h	viability	75%
Cc1[nH]c2ccc(F)cc2c(=O)c1-c1ccc(Oc2ccc(OC(F)(F)F)cc2)nc1	resazurin	–	IC50	> 10 µM
COc1ccc2c(c1)c1c(n2CO)CN2CCc3cc(OC)c(OCC(F)(F)F)cc3C2C1 (stereo not drawn)	–	20 µM, 24 h	viability	74.7%
CNc1cccc2cc(C(=O)NCc3ccc(C(=O)O)cc3)c(=O)[nH]c12	CCK-8	50 µM, 48 h	cell death	18%
COc1ccc2c(c1)c1c(n2CO)CN2CCc3cc(OCc4ccccc4)c(OC)cc3C2C1 (stereo not drawn)	–	5 µM, 24 h	viability	100%
COC1=CC(c2ccc[nH]2)=NC1=Cc1ccc(CCCCCCCCCCO)[nH]1	–	–	IC50	11.4 µM
COc1ccc2c(c1)c1c(n2CO)CN2CCc3cc(OC)c(OCc4ccc(F)cc4)cc3C2C1 (stereo not drawn)	–	10 µM, 24 h	viability	104%
COC1=CC(c2ccc[nH]2)=NC1=Cc1ccc(CCCCCCCCCCCO)[nH]1	–	–	IC50	11.4 µM
COc1cc2[nH]c(C)c(-c3ccc(Oc4ccc(C(F)(F)F)cc4)cc3)c(=O)c2cc1Cl	resazurin	–	IC50	> 10 µM
CCCCCCCCCCCCCCCCOP(=O)([O-])OCC[N+](C)(C)C	MTS	24 h	CC50	> 20 µM
COC1=CC(c2ccco2)=NC1=Cc1ccc(CCCCCCCCCC(C)O)[nH]1 (stereo not drawn)	–	–	IC50	> 100 µM
COC(=O)[C@]1(O)C[C@@H](O)[C@@H](O)[C@H](OC(=O)/C=C/c2ccc(O)c(O)c2)C1	WST-1	–	IC50	30.9 µM
COc1cc2c(cc1OCc1ccccc1F)C1Cc3c(n(CO)c4ccccc34)CN1CC2 (stereo not drawn)	–	20 µM, 24 h	viability	83.6%
COc1cccc2c1C(=O)c1c(O)c3c(c(O)c1C2=O)C[C@@](O)(C(=O)CO)C[C@@H]3O[C@H]1C[C@H](N)[C@H](O)[C@H](C)O1	MTT	25 µM, 48 h	viability	31.4%
COc1ccc(CCN2CCC(Nc3nc4ccccc4n3Cc3ccc(F)cc3)CC2)cc1	resazurin	1 µM, 24 h	viability	113%
CNc1cccc2cc(C(=O)NCCc3cccc(C(=O)O)c3)c(=O)[nH]c12	CCK-8	50 µM, 48 h	cell death	15%
CC(C)(C)CC(C)(C)Nc1c(-c2cccnc2)nc2ncccn12	MTT	25 µM, 48 h	viability	92.5%
Cc1[nH]c2ccc(Cl)cc2c(=O)c1-c1ccc(Oc2ccc(OC(F)(F)F)cc2)nc1	resazurin	–	IC50	> 10 µM
